Test results: PMC10835759 (RSC Advances, 2024)
One block for each molecule: values may come before it.

Key:
rat α-glucosidase = assay: Glycosidase inhibitory activity, enzymes from rat small intestines; assay type: biochemical; conditions: rat small intestinal enzymes, at 100 μg mL^−1
Method in brief: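 Enzyme source: brush border membrane vesicles prepared from rat small intestine and suspended in 0.1 M maleate buffer, pH 6.0. Test compound in DMSO, diluted in maleate buffer to 10% DMSO (2.5% final). Substrate solutions in maleate buffer: maltose 74 mM, sucrose 74 mM, 7.4 mM for isomaltase. Mixture incubated at 37 °C for 30 min and stopped by boiling for 2 min. Glucose measured by the glucose-oxidase method.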

[1] = target: rat intestinal isomaltase (Rattus norvegicus, UniProt P23739); assay: Inhibitory effects on rat intestinal α-glucosidases: isomaltase; assay type: biochemical; conditions: at 100 μg mL^−1 (26a: 297 μM, 26b: 271 μM, 26c and 27c: 341 μM, 28a: 326 μM, 28b: 296 μM, 28c: 380 μM)
rat intestinal isomaltase, sequence (P23739 whole entry): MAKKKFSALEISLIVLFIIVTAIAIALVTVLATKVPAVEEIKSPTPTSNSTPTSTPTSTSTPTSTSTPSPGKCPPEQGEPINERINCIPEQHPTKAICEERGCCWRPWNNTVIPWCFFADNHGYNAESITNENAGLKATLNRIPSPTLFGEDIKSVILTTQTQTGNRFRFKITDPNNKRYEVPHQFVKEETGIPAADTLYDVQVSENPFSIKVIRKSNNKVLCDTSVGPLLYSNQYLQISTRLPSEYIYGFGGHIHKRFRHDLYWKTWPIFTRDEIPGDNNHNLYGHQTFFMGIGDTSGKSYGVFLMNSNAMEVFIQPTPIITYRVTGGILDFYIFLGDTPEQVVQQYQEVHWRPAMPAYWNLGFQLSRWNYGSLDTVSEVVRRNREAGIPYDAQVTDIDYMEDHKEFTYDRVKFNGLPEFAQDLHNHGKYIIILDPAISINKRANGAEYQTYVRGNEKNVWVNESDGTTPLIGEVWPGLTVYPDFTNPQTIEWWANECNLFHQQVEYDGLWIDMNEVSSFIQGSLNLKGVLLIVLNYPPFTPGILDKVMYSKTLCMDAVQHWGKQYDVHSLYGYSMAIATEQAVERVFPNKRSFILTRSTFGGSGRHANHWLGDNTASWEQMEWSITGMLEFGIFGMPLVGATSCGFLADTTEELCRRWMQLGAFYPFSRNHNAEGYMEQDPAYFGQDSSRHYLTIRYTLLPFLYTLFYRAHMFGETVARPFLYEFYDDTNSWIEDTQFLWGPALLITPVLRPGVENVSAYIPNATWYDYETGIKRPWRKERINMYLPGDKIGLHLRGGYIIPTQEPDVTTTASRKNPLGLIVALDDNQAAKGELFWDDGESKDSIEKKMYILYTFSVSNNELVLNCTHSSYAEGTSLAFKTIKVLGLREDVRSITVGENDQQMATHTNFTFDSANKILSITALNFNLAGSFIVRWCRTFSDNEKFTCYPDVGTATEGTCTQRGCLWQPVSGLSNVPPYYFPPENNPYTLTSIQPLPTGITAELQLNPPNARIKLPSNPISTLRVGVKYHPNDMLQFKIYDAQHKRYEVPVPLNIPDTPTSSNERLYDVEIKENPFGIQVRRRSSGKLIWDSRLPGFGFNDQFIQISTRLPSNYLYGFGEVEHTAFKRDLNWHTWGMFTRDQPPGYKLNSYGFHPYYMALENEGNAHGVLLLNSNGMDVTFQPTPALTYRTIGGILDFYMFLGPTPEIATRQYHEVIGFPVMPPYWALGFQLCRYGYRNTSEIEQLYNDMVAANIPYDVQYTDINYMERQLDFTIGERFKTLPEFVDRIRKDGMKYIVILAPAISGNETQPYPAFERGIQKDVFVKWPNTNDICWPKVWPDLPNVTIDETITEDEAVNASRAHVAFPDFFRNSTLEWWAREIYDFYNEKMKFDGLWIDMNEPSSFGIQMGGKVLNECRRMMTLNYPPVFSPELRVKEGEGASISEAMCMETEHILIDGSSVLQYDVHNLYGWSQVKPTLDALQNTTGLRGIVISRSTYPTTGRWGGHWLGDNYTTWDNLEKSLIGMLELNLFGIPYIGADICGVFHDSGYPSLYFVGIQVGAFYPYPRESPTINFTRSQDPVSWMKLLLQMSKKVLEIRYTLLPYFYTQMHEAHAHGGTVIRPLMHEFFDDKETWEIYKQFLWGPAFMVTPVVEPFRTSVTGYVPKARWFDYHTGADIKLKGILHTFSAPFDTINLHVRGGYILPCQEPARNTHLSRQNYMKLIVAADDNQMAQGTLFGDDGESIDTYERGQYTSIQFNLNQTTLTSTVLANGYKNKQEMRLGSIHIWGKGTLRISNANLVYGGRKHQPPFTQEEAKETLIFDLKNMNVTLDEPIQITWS

rat intestinal sucrase = rat intestinal sucrase (Rattus norvegicus, UniProt P23739); assay: Inhibitory effects on rat intestinal α-glucosidases: sucrase; assay type: biochemical; conditions: for IC50: IC50 Sucrase, rat small intestinal brush border membrane vesicles, sucrose 74 mM, pH 6.0, 37 °C, 30 min; for inhibition (%) Sucrase: at 100 μg mL^−1 (26a: 297 μM, 26b: 271 μM, 26c and 27c: 341 μM, 28a: 326 μM, 28b: 296 μM, 28c: 380 μM)
rat intestinal sucrase, sequence (P23739 whole entry): as above

yeast glucosidase = conditions: read-out: Ki, inhibitory activity against yeast glucosidase; cited from earlier work

SMILES: OCC[S+](C[C@@H](O)[C@@H](O)CO)C(CO)CO.[Cl-] (single isomer, unassigned) [Compound 26c]
inhibitory activity against maltase, sucrase and isomaltase (in words) (rat α-glucosidase): hardly inhibited
inhibition (%) Isomaltase [1]: 5.9%
IC50 (rat intestinal sucrase): > 341 µM
inhibition (%) Sucrase (rat intestinal sucrase): 3.2%

SMILES: OCC[S+](C[C@@H](O)CO)C[C@@H](O)[C@@H](O)CO.[Cl-] (stereo partly drawn) [Compound 27c, [(S)-2,3-Dihydroxypropyl] (2-hydroxyethyl) ((2S,3S)-2,3,4-trihydroxybutyl) sulfonium chloride]
inhibitory activity against maltase, sucrase and isomaltase (in words) (rat α-glucosidase): negligible
inhibition (%) Isomaltase [1]: −2.3%
IC50 (rat intestinal sucrase): > 341 µM
inhibition (%) Sucrase (rat intestinal sucrase): 4.4%

SMILES: OCC[S+](CCO)C[C@@H](O)[C@@H](O)CO.[Cl-] [Compound 28c, Di(2-hydroxyethyl) [(2S,3S)-2,3,4-trihydroxybutyl] sulfonium chloride]
inhibitory activity against maltase, sucrase and isomaltase (in words) (rat α-glucosidase): lost considerable activity
inhibition (%) Isomaltase [1]: −0.9%
IC50 (rat intestinal sucrase): > 380 µM
inhibition (%) Sucrase (rat intestinal sucrase): 2.6%

Now from value to molecule, other results behind:

inhibitory activity against maltase, sucrase and isomaltase (in words) (rat α-glucosidase): effectively inhibited
IC50 (rat intestinal sucrase): 1.4 µM
SMILES: [O-][C@@H](CO)[C@H](O)C[S@+]1C[C@@H](O)[C@H](O)[C@H]1CO [Neosalacinol (4), neosalacinol, reference compound]

inhibitory activity against maltase, sucrase and isomaltase (in words) (rat α-glucosidase): effectively inhibited
SMILES: O=S(=O)([O-])O[C@@H](CO)[C@H](O)C[S@+]1C[C@@H](O)[C@H](O)[C@H]1CO [Salacinol (1), salacinol, reference compound]
Ki (yeast glucosidase): 14 µM
